Biological target: T1, OR2T8 (Homo sapiens) (UniProt A6NH00)
T1 sequence (whole entry): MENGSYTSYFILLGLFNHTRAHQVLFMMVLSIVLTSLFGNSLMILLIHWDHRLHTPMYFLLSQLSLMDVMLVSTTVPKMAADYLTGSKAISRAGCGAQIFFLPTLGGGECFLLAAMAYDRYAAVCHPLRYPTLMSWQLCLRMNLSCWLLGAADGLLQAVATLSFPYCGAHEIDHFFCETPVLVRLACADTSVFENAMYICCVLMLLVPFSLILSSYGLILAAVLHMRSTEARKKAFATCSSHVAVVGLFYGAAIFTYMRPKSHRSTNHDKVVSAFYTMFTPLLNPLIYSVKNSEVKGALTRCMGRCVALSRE
Details: stereoisomer not certain
Summary of the method: (§1)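 Values were gathered from published papers (main text and supplementary material), with extra details requested from the original authors when needed, and checked for typos and inconsistencies. Each receptor–molecule pair is called responsive (active) if the original authors judged the measured signal statistically different from baseline, and non-responsive (inactive) otherwise. Assay methods varied by source, often transient mammalian cell-line luciferase assays. Recorded details include cell line, G-protein, co-transfected protein and tags.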

Row | SMILES | odorant receptor agonist call
1 | CCCC(S)CCOC(C)=O (stereo not drawn) | inactive
2 | CC(CO)CS (stereo not drawn) | inactive
3 | Cc1cnc(C)c(C)n1 | inactive
4 | CCC1OC(C)=C(O)C1=O (stereo not drawn) | inactive
5 | CC(=O)c1c(C)c([N+](=O)[O-])c(C(C)(C)C)c([N+](=O)[O-])c1C | inactive
6 | CCC1OC(=O)C(O)=C1C (stereo not drawn) | inactive
7 | CCC(S)C(C)CO (stereo not drawn) | inactive
8 | CCCCC(S)C(C)CO (stereo not drawn) | inactive
9 | CCCCCC(S)C(C)CO (stereo not drawn) | inactive
10 | CC1=C(O)C(=O)C(C)O1 (stereo not drawn) | inactive
11 | CC1=NC(C)C(C)S1 (stereo not drawn) | inactive
12 | CCCCCCC=CCCC=O | inactive
13 | CC1CCCCCCCCCCCCC(=O)C1 (stereo not drawn) | inactive
14 | CCCCCC(=O)C(C)C(C)=O (stereo not drawn) | inactive
15 | CC1=C(O)C(=O)OC1C (stereo not drawn) | inactive

Biological target: T2, OR2V1 (Homo sapiens) (UniProt Q8NHB1)
T2 sequence (whole entry): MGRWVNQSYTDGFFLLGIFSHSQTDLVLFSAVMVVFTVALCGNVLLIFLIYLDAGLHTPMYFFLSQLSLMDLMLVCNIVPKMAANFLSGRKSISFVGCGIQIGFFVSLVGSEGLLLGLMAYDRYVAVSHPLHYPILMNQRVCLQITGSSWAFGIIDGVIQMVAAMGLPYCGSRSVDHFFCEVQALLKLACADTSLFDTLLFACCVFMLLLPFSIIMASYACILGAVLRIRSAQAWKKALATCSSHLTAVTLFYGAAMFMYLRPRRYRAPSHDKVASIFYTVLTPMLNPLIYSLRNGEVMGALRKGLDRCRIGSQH
Details: stereoisomer not certain
Summary of the method: as §1

Row | SMILES | odorant receptor agonist call
16 | CCCC(S)CCOC(C)=O (stereo not drawn) | inactive
17 | CC(CO)CS (stereo not drawn) | inactive
18 | Cc1cnc(C)c(C)n1 | inactive
19 | CCC1OC(C)=C(O)C1=O (stereo not drawn) | inactive
20 | CC(=O)c1c(C)c([N+](=O)[O-])c(C(C)(C)C)c([N+](=O)[O-])c1C | inactive
21 | CCC1OC(=O)C(O)=C1C (stereo not drawn) | inactive
22 | CCC(S)C(C)CO (stereo not drawn) | inactive
23 | CCCCC(S)C(C)CO (stereo not drawn) | inactive
24 | CCCCCC(S)C(C)CO (stereo not drawn) | inactive
25 | CC1=C(O)C(=O)C(C)O1 (stereo not drawn) | inactive
26 | CC1=NC(C)C(C)S1 (stereo not drawn) | inactive
27 | CCCCCCC=CCCC=O | inactive
28 | CC1CCCCCCCCCCCCC(=O)C1 (stereo not drawn) | inactive
29 | CCCCCC(=O)C(C)C(C)=O (stereo not drawn) | inactive
30 | CC1=C(O)C(=O)OC1C (stereo not drawn) | inactive

Biological target: T3, OR2V2 (Homo sapiens) (UniProt Q96R30)
T3 sequence (whole entry): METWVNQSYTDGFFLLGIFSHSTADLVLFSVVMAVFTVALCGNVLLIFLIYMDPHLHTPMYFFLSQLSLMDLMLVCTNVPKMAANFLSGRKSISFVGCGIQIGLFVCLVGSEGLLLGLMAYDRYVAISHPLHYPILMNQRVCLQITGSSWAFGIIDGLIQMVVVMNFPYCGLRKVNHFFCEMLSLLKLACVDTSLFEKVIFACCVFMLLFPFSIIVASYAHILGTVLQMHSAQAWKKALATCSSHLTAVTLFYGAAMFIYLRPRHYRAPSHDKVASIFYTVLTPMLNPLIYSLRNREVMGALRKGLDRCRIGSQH
Details: stereoisomer not certain
Summary of the method: as §1

Row | SMILES | odorant receptor agonist call
31 | CCCC(S)CCOC(C)=O (stereo not drawn) | inactive
32 | CC(CO)CS (stereo not drawn) | inactive
33 | Cc1cnc(C)c(C)n1 | inactive
34 | CCC1OC(C)=C(O)C1=O (stereo not drawn) | inactive
35 | CC(=O)c1c(C)c([N+](=O)[O-])c(C(C)(C)C)c([N+](=O)[O-])c1C | inactive
36 | CCC1OC(=O)C(O)=C1C (stereo not drawn) | inactive
37 | CCC(S)C(C)CO (stereo not drawn) | inactive
38 | CCCCC(S)C(C)CO (stereo not drawn) | inactive
39 | CCCCCC(S)C(C)CO (stereo not drawn) | inactive
40 | CC1=C(O)C(=O)C(C)O1 (stereo not drawn) | inactive
41 | CC1=NC(C)C(C)S1 (stereo not drawn) | inactive
42 | CCCCCCC=CCCC=O | inactive
43 | CC1CCCCCCCCCCCCC(=O)C1 (stereo not drawn) | inactive
44 | CCCCCC(=O)C(C)C(C)=O (stereo not drawn) | inactive
45 | CC1=C(O)C(=O)OC1C (stereo not drawn) | inactive

Biological target: T4, OR2W1 (Homo sapiens) (UniProt Q9Y3N9)
T4 sequence (whole entry): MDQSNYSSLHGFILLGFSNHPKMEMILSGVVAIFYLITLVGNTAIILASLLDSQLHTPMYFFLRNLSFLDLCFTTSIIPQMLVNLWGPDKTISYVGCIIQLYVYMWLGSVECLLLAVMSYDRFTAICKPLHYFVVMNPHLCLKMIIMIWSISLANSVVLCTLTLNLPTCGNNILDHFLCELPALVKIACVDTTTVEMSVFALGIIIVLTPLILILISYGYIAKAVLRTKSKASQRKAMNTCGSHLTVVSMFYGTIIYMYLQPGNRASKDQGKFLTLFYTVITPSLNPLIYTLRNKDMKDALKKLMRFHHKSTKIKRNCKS
Details: stereoisomer not certain
Summary of the method: as §1

Row | SMILES | odorant receptor agonist call
46 | CCCC(S)CCOC(C)=O (stereo not drawn) | active
47 | CC(CO)CS (stereo not drawn) | inactive
48 | CCCC(O)CC(=O)OCC (stereo not drawn) | inactive
49 | CC1=CCC2CC1C2(C)C (stereo not drawn) | inactive
50 | Cc1cnc(C)c(C)n1 | inactive
51 | Cc1occc(=O)c1O | inactive
52 | CCC1OC(C)=C(O)C1=O (stereo not drawn) | inactive
53 | COC(=O)C(C)C | inactive
54 | CC(=O)c1c(C)c([N+](=O)[O-])c(C(C)(C)C)c([N+](=O)[O-])c1C | inactive
55 | CCC1OC(=O)C(O)=C1C (stereo not drawn) | inactive
56 | CCCCCCCCC1CCC(=O)O1 (stereo not drawn) | inactive
57 | O=C1Cc2ccccc2O1 | inactive
58 | CCOC(C)OCC | inactive
59 | CC(=O)CC(=O)CC(C)C | active
60 | CCCCC(C)=O | active
61 | CCC(S)C(C)CO (stereo not drawn) | inactive
62 | C=CC(=O)CC=CCC | inactive

Row | SMILES | odorant receptor agonist call
63 | CCCCC(S)C(C)CO (stereo not drawn) | inactive
64 | CCCCCC(S)C(C)CO (stereo not drawn) | inactive
65 | Cc1cccc(O)c1 | inactive
66 | CC(C)=CC1CC(C)CCO1 (stereo not drawn) | inactive
67 | CC1=C(O)C(=O)C(C)O1 (stereo not drawn) | inactive
68 | CCCCCC=O | inactive
69 | CCOC(=O)CCC(C)C | active
70 | CCCCC(=O)O | inactive
71 | CC1=NC(C)C(C)S1 (stereo not drawn) | inactive
72 | CC(C)CCCCCCCCCCC=O | inactive
73 | CCCCCCC=CCCC=O | inactive
74 | CC1CCCCCCCCCCCCC(=O)C1 (stereo not drawn) | inactive
75 | CCC(C)C=O (stereo not drawn) | inactive
76 | CCCCCC(=O)C(C)C(C)=O (stereo not drawn) | inactive
77 | CC1=C(O)C(=O)OC1C (stereo not drawn) | inactive
78 | CSCCC=O | inactive

Reference: the M2OR odorant receptor database
